The text below walks through data of ChEMBL document CHEMBL4699441, “Identification and Preclinical Evaluation of the Bicyclic Pyrimidine γ-Secretase Modulator BMS-932481” (ACS Med Chem Lett, 2019).

SMILES strings stand for the structures. Calls of active or inactive are those of the source. No cut-off for these calls is given here.

The nature of series [1]: Stability in human liver microsomes assessed as remaining compound measured after 10 mins by LC-MS/MS analysis. Format: ADME, Microsome. The note with it: read-out: Stabilty. The procedure, abridged:
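High-throughput microsomal stability: 3 μM substrate, 1 mg/mL microsomal protein, 100 mM sodium phosphate pH 7.4, 37 °C; quenched at 10 min, LC–MS/MS, percent parent remaining reported.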
For orientation: Liver microsomes are a subcellular fraction often used to study metabolism.

Series [2] is described as follows: Inhibition of amyloid beta (1 to 42) secretion in human H4 cells overexpressing APP incubated for overnight by HTRF analysis. Format: functional, cell-based. On the technique in general: Time-resolved FRET reads energy transfer from a long-lived donor to a nearby acceptor.
Series [3] addresses T1, UDP-glucuronosyltransferase 1A1 (Homo sapiens, UniProt P22309).
T1 sequence (P22309 whole entry): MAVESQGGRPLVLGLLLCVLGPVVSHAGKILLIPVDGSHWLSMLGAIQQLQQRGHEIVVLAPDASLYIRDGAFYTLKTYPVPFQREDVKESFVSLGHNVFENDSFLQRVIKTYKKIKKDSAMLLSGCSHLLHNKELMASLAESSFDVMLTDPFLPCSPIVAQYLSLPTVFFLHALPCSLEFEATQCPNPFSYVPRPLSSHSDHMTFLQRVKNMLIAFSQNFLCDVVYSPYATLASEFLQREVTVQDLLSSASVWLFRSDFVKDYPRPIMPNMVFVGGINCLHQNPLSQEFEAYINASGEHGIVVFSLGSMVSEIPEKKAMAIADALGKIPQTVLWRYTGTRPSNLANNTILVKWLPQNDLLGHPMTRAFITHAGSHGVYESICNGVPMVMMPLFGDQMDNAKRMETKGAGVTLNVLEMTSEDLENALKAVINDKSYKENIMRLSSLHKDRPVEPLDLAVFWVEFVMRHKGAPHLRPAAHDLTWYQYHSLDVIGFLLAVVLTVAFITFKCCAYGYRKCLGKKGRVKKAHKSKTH
The series can be described thus: Inhibition of human UGT1A1. Format: ADME.

Series [4] addresses T2, Solute carrier organic anion transporter family member 1B1 (Homo sapiens, UniProt Q9Y6L6).
T2 sequence (Q9Y6L6 whole entry): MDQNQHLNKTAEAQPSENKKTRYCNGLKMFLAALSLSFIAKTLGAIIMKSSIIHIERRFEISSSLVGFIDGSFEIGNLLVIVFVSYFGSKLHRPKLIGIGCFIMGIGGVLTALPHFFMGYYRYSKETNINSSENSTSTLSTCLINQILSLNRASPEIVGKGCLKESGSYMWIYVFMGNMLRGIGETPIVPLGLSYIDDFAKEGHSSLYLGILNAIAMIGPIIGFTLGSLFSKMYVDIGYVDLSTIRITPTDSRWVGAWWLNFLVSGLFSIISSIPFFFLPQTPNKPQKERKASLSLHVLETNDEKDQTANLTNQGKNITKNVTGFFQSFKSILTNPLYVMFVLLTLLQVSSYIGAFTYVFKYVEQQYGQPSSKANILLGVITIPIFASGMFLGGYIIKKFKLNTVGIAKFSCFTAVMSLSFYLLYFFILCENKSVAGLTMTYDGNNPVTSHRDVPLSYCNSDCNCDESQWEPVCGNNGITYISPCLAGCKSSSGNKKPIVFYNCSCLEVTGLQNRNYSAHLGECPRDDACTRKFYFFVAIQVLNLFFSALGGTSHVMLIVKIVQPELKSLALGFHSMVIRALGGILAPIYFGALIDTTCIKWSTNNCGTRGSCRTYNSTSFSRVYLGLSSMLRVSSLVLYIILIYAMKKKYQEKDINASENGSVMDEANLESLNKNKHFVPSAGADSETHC
Kind of series: Inhibition of OATP1B1 (unknown origin). The series is classed as ADME.

Series [5] in a line: Oral bioavailability in Beagle dog incubated for 24 hrs by LC-MS/MS analysis. The series is classed as ADME, organism-based, Canis lupus familiaris. The note with it: in vivo.
Series [6] in a line: Fraction unbound in human plasma measured after 24 hrs by LC-MS/MS analysis. The series is classed as ADME, cell-free.
Series [7] in a line: AUC (0 to 24 hrs) in Harlan Sprague-Dawley rat incubated for 24 hrs by LC-MS/MS analysis. On the set-up: time 24 hrs. The series is classed as ADME. The note with it: in vivo.
The nature of series [8]: Reduction in amyloid beta (1 to 42) secretion in brain in triple transgenic LaFerla mouse at 30 mg/kg, po measured after 3 hrs relative to control. Format: functional. The procedure, abridged:
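Triple transgenic LaFerla mice (APP Swedish, MAPT P301L, PSEN1 M146V) given 30 mg/kg po; brain Aβ1-42 measured 3 h postdose; n = 3.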

The target in series [9] is Voltage-gated inwardly rectifying potassium channel KCNH2 (Homo sapiens, UniProt Q12809). Kind of series: Inhibition of human ERG by patch clamp method. (In general: The patch-clamp technique gives a direct electrical read-out from membranes.)
Sequence of Voltage-gated inwardly rectifying potassium channel KCNH2 (Q12809 whole entry): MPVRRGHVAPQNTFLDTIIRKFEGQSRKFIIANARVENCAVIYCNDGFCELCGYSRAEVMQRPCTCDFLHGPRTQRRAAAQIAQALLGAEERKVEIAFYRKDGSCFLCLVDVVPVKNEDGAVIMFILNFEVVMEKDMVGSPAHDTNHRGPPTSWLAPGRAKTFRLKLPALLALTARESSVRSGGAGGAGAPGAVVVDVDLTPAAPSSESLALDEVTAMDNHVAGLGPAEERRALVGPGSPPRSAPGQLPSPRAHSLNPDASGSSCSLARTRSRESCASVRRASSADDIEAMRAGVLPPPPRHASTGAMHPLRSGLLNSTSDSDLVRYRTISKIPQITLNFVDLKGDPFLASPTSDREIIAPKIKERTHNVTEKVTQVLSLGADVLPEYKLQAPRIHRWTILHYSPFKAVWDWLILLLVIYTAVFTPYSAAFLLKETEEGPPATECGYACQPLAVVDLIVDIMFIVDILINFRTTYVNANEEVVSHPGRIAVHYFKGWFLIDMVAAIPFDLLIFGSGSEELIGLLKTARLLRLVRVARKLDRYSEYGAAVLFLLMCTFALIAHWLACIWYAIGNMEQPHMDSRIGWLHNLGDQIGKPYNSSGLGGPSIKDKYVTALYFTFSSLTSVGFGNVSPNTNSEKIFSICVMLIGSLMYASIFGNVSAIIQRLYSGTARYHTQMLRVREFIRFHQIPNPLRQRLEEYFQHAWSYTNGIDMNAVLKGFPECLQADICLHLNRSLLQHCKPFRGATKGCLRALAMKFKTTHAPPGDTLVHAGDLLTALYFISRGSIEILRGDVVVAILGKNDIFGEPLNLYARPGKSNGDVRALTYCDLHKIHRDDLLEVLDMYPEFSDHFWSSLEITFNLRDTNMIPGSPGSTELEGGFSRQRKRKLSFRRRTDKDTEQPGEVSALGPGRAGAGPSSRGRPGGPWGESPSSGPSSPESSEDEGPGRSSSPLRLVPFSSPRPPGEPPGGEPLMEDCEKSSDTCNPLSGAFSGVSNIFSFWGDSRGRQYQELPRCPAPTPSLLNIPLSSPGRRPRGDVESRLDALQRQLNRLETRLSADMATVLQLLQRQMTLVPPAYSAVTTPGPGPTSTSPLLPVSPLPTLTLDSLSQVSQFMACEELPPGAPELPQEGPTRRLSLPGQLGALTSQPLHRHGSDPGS
Series [10] is described as follows: Cardiotoxicity in rabbit assessed as NOAEL by telemetric analysis. The series is classed as toxicity, Oryctolagus cuniculus.
Series [11] can be described thus: Oral bioavailability in cynomolgus monkey incubated for 24 hrs by LC-MS/MS analysis. The series is classed as ADME, organism-based, Macaca fascicularis. The note with it: in vivo.
Series [12] can be described thus: Toxicity in rat assessed as hepatocellular necrosis at 10 to 100 mg/kg, po administered for 4 days by histological assay. Format: organism-based. To be noted: in vivo, 96 h, dose 10-100 mg/kg, time 4 day.
A short description of series [13]: Reduction in amyloid beta (1 to 42) secretion in brain in Harlan Sprague-Dawley rat at 10 mg/kg, po measured after 3 hrs relative to control. Format: functional. The essentials:
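Sprague–Dawley rats dosed 10 mg/kg po; brain Aβ1-42 measured 3 h postdose; n = 5.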

Series [14] in a line: Toxicity in rat assessed as increase in unconjugated bilirubin in plasma at 10 to 100 mg/kg, po administered for 4 days. Format: organism-based. The note with it: in vivo, 96 h, dose 10-100 mg/kg, time 4 day. The procedure, abridged:
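Rats dosed orally at 10, 30 and 100 mg/kg for 4 days; plasma inspected and unconjugated bilirubin assessed.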

The nature of series [15]: Plasma concentration in Harlan Sprague-Dawley rat at 10 mg/kg, po measured after 3 hrs. Format: ADME, organism-based.
Series [16] can be described thus: Octanol/water partition coefficient, logD of the compound at pH 6.5 by shake flask method. Format: physicochemical. The procedure, abridged:
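Octanol/water partitioning by shake flask at pH 6.5.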

Series [17] concerns Homo sapiens. Kind of series: Antialzheimer activity in human assessed as reduction in amyloid beta (1 to 42) AUC at 1.3 mg/kg qd relative to control. Set-up: scale not given: the % may be the effect or the level left.
For another series, the species on record is Rattus norvegicus. The series can be described thus: Antialzheimer activity in Harlan Sprague-Dawley rat brain assessed as reduction in amyloid beta (1 to 42) AUC relative to control. Format: functional. Set-up: scale not given: the % may be the effect or the level left.
A short description of series [18]: Plasma concentration in triple transgenic LaFerla mouse at 30 mg/kg, po measured after 3 hrs. The series is classed as ADME, organism-based.
The subject of series [19] is Homo sapiens. The series can be described thus: Antialzheimer activity in human assessed as reduction in amyloid beta (1 to 42) AUC at 1.3 mg/kg qd relative to control. On the set-up: scale not given: the % may be the effect or the level left. This is another data set of the same source.
The nature of series [20]: Oral bioavailability in Sprague-Dawley rat incubated for 24 hrs by LC-MS/MS analysis. Format: ADME, organism-based. To be noted: in vivo.
Series [21] deals with H4. Kind of series: Induction of amyloid beta (1 to 37) secretion in human H4 cells overexpressing APP incubated for overnight by Western blot analysis. The series is classed as functional, cell-based.
Series [22] deals with H4. Kind of series: Induction of amyloid beta (1 to 38) secretion in human H4 cells overexpressing APP incubated for overnight by Western blot analysis. Format: functional, cell-based.
A short description of series [23]: Suppression of total amyloid beta secretion in human H4 cells overexpressing APP incubated for overnight by Western blot analysis. The series is classed as ADME, cell-based.
Series [24] is described as follows: Ratio of drug level in brain to plasma in triple transgenic LaFerla mouse at 30 mg/kg, po measured after 3 hrs. The series is classed as ADME, organism-based.

The IC50 is the point on the concentration scale where inhibition reaches its midpoint. For orientation: bioavailability means the share of a dose that reaches the circulation, judged against a reference dose that is usually intravenous. For orientation: AUC(0-t) means exposure summed from dosing to a finite time, without extrapolation to infinity. As usually defined, the inhibition in vivo is the percentage by which the read-out fell short of the control. The NOAEL is the highest tested level that showed no adverse finding. A word on the logD: it is lipophilicity at a set pH, counting ionised and neutral species. Consider `CNc1nc(Nc2ccc(-n3cnc(Cl)c3)c(OC)c2)nc2c1CC[C@H]2c1ccccc1`, for which the remaining at 10 min in series [1] is 96%. The IC50 in [2] turned out to be 0.002 µM; in series [3] it was 1.4 µM; in series [4] it was 0.69 µM; in [9], 0.2 µM. The bioavailability is 64% in series [5] and 44% in series [11]. Further, in [6], the Fu was determined as 0.1%. For the same compound, in series [7], the AUC(0-t) at 24 h is 7.6 µM·h. The compound further showed an inhibition in vivo at 30 mg/kg in [8] of 86%. For the same compound, in series [10], the NOAEL was determined as 15 µM. Besides, the Activity entry is “Toxic” in [12]; “Toxic” in [14]; 25% in the series on Homo sapiens [17]; 25% in the series listed under Rattus norvegicus; 25% with Homo sapiens [19]. The compound also showed an inhibition in vivo at 10 mg/kg in series [13] of 59%. In addition, the concentration at 3 h was found to be 1.7 µM in series [15] and 2.1 µM in [18]. This compound gave a logD in [16] of 4.42. The same compound registered a F in [20] of 49%.
Regarding `CNc1nc(Nc2ccc(-n3cncn3)c(OC)c2)nc(-c2ccccc2)n1`, 0.12 µM corresponded to half-maximal inhibition in series [2] (IC50). Moreover, the outcome with H4 [21] and with H4 [22] was Active. In addition, in series [23], the Activity entry is on record as “Non-Toxic”.
For the compound `CNc1nc(Cc2ccccc2)nc(Nc2ccc(-n3cnc(C)c3)c(OC)c2)n1`, it took 0.031 µM to reach half-maximal inhibition in series [2] (IC50). The same compound registered an inhibition in vivo at 30 mg/kg in series [8] of 32%. In series [24], the BPR is listed as 0.47.
